RORA inh: blocks the human nuclear receptor RORA | inhibition, % at 10 µM | 0.43% of 65,000 active | CHO-K1 Gal4-RORA LBD luciferase reporter, luminescence | P35398;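 active means inhibition above the mean of all tested compounds plus 3 SD, cut at about 52% in these data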;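 further: 0% = RORA-transfected cells with DMSO and 100% = mock-transfected cells lacking RORA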
Target sequence (P35398 whole entry, looked up, the tested form may be a part): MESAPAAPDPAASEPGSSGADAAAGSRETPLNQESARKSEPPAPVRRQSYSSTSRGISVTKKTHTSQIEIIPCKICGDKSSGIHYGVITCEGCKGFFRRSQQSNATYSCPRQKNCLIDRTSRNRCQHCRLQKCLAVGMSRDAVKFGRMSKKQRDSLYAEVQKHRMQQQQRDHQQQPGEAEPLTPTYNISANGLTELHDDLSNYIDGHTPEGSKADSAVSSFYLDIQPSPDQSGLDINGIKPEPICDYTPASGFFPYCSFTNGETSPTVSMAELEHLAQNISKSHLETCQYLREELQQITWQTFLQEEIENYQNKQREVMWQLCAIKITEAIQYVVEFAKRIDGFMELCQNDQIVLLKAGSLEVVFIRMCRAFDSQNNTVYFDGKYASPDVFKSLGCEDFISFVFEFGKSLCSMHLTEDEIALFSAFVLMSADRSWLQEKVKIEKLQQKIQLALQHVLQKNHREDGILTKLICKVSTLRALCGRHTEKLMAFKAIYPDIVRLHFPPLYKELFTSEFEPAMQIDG
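System: transiently transfected CHO-K1 cells, Gal4-DBD/human RORA-LBD fusion plus 5xGal4-luciferase reporter. Doses: one dose of 10 µM final. Timing: 20 h compound treatment, 37 °C. Measured by: luminescence. Evaluation: % inhibition of basal luciferase versus +RORA/-RORA DMSO controls. Benchmarks: mock-transfected cells as 100%, +RORA DMSO cells as 0%. Replicates: single test per compound.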
Active calls of the source: *. This excerpt belongs to a sample that is enriched for hits.

SMILES	RORA inh
O=C(NCc1ccco1)c1cnn2c(C(F)(F)F)cc(-c3cccs3)nc12	2.3
Clc1cccc(-c2nc(-c3ccccn3)no2)c1	61.7*
COc1ccc(Nc2nccc3c2nnn3C)cc1	-52.7
CCOC(=O)C1CCN(C(=O)CNS(=O)(=O)c2ccc(Br)s2)CC1	-9.7
COc1ccc(CCn2nnnc2C(C(C)C)N2CCN(c3ncccn3)CC2)cc1OC (configuration not stated)	-11.1
Cc1cc(C(=O)COC(=O)c2ccc3c(c2)OCO3)c(C)n1Cc1cccs1	26.7
O=C(Nc1nc2ccccc2[nH]1)c1ccccc1F	86.5*
O=C(C1CCC(=O)N1Cc1ccccc1Cl)N1CCN(c2cccc(Cl)c2)CC1 (configuration not stated)	-2.9
COc1ccc(Cc2nnc(NC(=O)Cc3cccs3)s2)cc1OC	-5.1
CN(C)S(=O)(=O)c1ccc(NC(=O)c2ccccn2)cc1	-56.7
COCCn1c(SCC(=O)c2cccc(OC)c2)nnc1-c1ccco1	-0.9
c1ccc(Cc2nc(-c3ccccn3)no2)cc1	-61.2
CC(C)(C)c1ccc(OCc2nc(-c3ccccn3)no2)c(Br)c1	-67.1
C=CCSc1nc2ccccc2n1Cc1nnc(-c2cccs2)o1	17.8
NC(=O)CC1NC(=O)c2ccccc21 (configuration not stated)	-2.2
O=C(Nc1ccc(Cl)cc1)c1ccc2c(c1)OCO2	-8.6
O=C(O)c1cccc(COc2ccccc2Cl)c1	91.8*
Cc1cc(C)n2nc(SCc3cc(=O)n4ccccc4n3)nc2n1	-11.0
Cc1ccc(-c2nc3nc4ccccc4nc3n2Cc2ccco2)cc1	68.0*
COc1cccc2c1C(=O)c1c(O)c3c(c(O)c1C2=O)C[C@@](O)(C(=O)CO)C[C@@H]3O[C@H]1C[C@H](N)[C@H](O)[C@H](C)O1	63.0*
O=C(NCCN1CCOCC1)c1noc2c1CCc1ccccc1-2	-76.9
CC(=O)OC(C(=O)Nc1ccccc1)C(C)S(=O)(=O)c1ccccc1 (configuration not stated)	19.5
CCN(CC)CCCN1C(=O)C(O)=C(C(=O)c2sc(C)nc2C)C1c1ccco1 (configuration not stated)	-0.5
CCC(C)C(NC(=O)OC(C)(C)C)C(=O)NC(C(=O)N1CCCC1C(N)=O)C(C)CC (configuration not stated)	1.2
COc1ccc(-c2csc(N3CCOCC3)n2)cc1OC	-60.9
SMILES	RORA inh
O=C(CCNS(=O)(=O)c1cccc2nsnc12)N1CC(=O)N(CCc2ccccc2)C(=O)C1	3.1
O=S(=O)(NCc1ccncc1)c1ccc(Br)s1	64.8*
O=C(COc1ccccc1Cl)Nc1ccc(Cl)cn1	-62.0
O=C(Nc1ccccc1)NC1(C(=O)N2CCN(c3ncccn3)CC2)CCCCC1	-15.5
COc1cc(CN/C(C)=C(\C#N)C(N)=O)cc(OC)c1OC	-15.0
Cc1c(C(=O)N2CCOCC2)sc2nc(-c3ccccc3)cn12	-58.1
COc1ccc(S(=O)(=O)Cc2ccc(C(=O)NCc3ccc(F)cc3)o2)cc1	-13.7
Cc1cccc(-n2c(CNC(=O)c3ccccc3)nnc2SCC(=O)Nc2nccs2)c1	-6.9
C=CCc1cccc2cc(NC(C)=O)c(=O)oc12	17.5
CC1CCN(C(=O)CSc2nnc(-c3ccc(S(=O)(=O)N4CCOCC4)cc3)n2C)CC1	8.5
CCC(NC(=O)Nc1ncccc1C)(C(F)(F)F)C(F)(F)F	2.1
COc1ccc(S(=O)(=O)NCCCCCC(=O)NCCCN2CCOCC2)cc1	16.0
CCOc1ccc(NC(=O)C2CC(=O)N(C(C)C)C2)cc1 (configuration not stated)	-5.6
COc1ccc(CC(=O)Nc2cccc(-c3nnc(-c4cccc(C)c4)o3)c2)cc1OC	86.6*
CC1=CC(C)(C)N2C(=O)C3(C(C#N)=C(N)Oc4cc(O)ccc43)c3cccc1c32 (configuration not stated)	-37.3
O=C(Nc1nc2ccccc2[nH]1)c1ccc(F)cc1	53.6*
N#CC1C(=O)NC(N2CCN(c3ccccc3)CC2)=NC12CCCCC2 (configuration not stated)	-9.2
Cc1cccc(-c2noc(Cc3ccc(Cl)cc3)n2)c1	-12.0
CC(C)(C)NC(=O)Cn1c(SCC(=O)NC2CCCCC2)nc2ccccc21	2.2
O=C(CCN1c2ccccc2Sc2ccccc21)OCC(=O)N1CCN(C(=O)c2ccco2)CC1	5.9
O=C(CCc1ccc(S(=O)(=O)N2CCOCC2)cc1)NCCCN1CCCC1=O	1.0
COc1cc(C(=O)NC2=NCCS2)ccc1OCc1c(C)noc1C	5.2
CCCCCOC(=O)c1[nH]c2c(c1C)C(=O)CC(c1ccco1)C2 (configuration not stated)	54.3*
CN(C)Cc1cc(C(C)(C)c2cc(CN(C)C)c(O)c(CN(C)C)c2)cc(CN(C)C)c1O	-1.0
COc1ccc(-n2c(=O)c3ccccc3n(CC(=O)NC3CCCC3)c2=O)c(OC)c1	12.0
SMILES	RORA inh
c1ccc(CCCc2nc(-c3ccccn3)no2)cc1	-50.3
O=S(=O)(Nc1nc2ccccc2nc1NCc1ccco1)c1cccs1	9.2
CN1CCN(S(=O)(=O)c2ccc(Br)s2)CC1	-62.7
CSc1ccc(CNc2ccccn2)cc1	-61.4
CC(C)(C)c1ccc(C(=O)N2CCC(C(=O)NCc3ccncc3)CC2)cc1	-59.6
Cc1cc(N2CCN(c3nc4ccccc4s3)CC2)n2ncnc2n1	75.1*
O=C(NCCOc1ccccc1)c1ccc2c(c1)OCO2	62.8*
CCN(CC)S(=O)(=O)c1ccc(NC(=O)c2ccccn2)cc1	-48.6
CCOC(=O)C1CCN(C(=O)Nc2ccccc2Cl)CC1	15.5
CCOC(=O)c1cnc(SCC(=O)c2ccccc2)nc1N	-58.6
COc1ccc(CCNC(=O)c2nnn(CC(=O)Nc3ccccc3)c2N)cc1OC	-2.2
O=C(CSc1nc2ccccc2[nH]1)N1CCCCC1	-52.1
Cc1cc(C)nc(SCC(=O)Nc2ccc(N3CCOCC3)c(Cl)c2)n1	53.1*
Cc1ccc(-c2nc(-c3ccccn3)no2)cc1	90.1*
Cc1cc(N2CCCCC2)n2ncc(-c3ccc(Cl)cc3)c2n1	-86.7
CC(=O)N1CCN(c2ccc(Nc3nc(C)nc4c3oc3ccccc34)cc2)CC1	-18.5
O=P(O)(O)c1ccccc1OCc1ccccc1	-8.5
CC(=O)N1CCCc2cc(S(=O)(=O)NCc3ccc(C)cc3)ccc21	2.8
Cc1c(C(=O)Nc2ccncc2)oc2c1C(=O)CC(C)(C)C2	5.6
Cc1cc(C)n(-c2c(F)c(F)c(CN3CCOCC3)c(F)c2F)n1	1.0
Cc1nnc2sc(-c3cc4ccccc4o3)nn12	-56.8
CCOC(=O)C1=C(C)NC(=O)NC1c1ccc(NC(C)=O)cc1 (configuration not stated)	-3.2
COc1cc(NS(=O)(=O)c2ccc(C)cc2)c2ncccc2c1	85.0*
O=C(COc1ccccc1)n1nc(-c2ccc(Cl)cc2)nc1NCc1ccco1	-59.7
Cc1cccc(C)c1NC(=O)c1cc(S(=O)(=O)N2CCOCC2)ccc1F	-2.6
SMILES	RORA inh
CCOC(=O)C1C(C)=CC(=O)CC1c1ccco1 (configuration not stated)	-3.3
Cn1nc(C(C)(C)C)cc1C(=O)NCc1ccc(N2CCCC2=O)cc1	85.8*
CCC(NC(=O)Nc1nnc(C(F)(F)F)s1)(C(F)(F)F)C(F)(F)F	93.5*
CCC1CCCCN1C(=O)COC(=O)c1ccc(S(=O)(=O)N2CCOCC2)cc1 (configuration not stated)	0.7
COc1cccc(NC(=O)CSc2nnc(-c3cc(C)n(-c4ccccc4)c3C)o2)c1	71.3*
CCN(CC)c1ccc(-c2nc3cnccc3n2C)cc1	-67.3
CCC12CN(C(=O)c3ccc(OC)cc3)CC(CC)(CN(C(=O)c3ccc(OC)cc3)C1)C2=O	0.7
O=C(NC1=NCCS1)C1COc2ccccc2O1 (configuration not stated)	71.8*
